pIC50: −log10 of the molar value.
System: NIH3T3
Assay: Cytotoxicity against mouse NIH/3T3 cells after 48 hrs by MTT assay
Format: cell-based
Settings: NIH3T3, 48 h
Procedure, shortened: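 NIH 3T3 mouse embryonic fibroblasts kept in DMEM + 10% FBS at 37 °C, 5% CO2. Seeded at 10,000 cells/well in medium with 5% FBS and left 24 h to attach. Compounds dissolved in DMSO, diluted in serum-free medium, serial concentrations, 48 h exposure, triplicates. MTT (5 mg/mL stock) added for 4 h, formazan taken up in DMSO, A570 read. Viability calculated as % of untreated control; IC50 taken from the dose curve.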

Compound | pIC50
Cc1nnc(Sc2c(-c3ccc(Cl)cc3)nc3ccccc3c2-c2ccccc2)s1 | 2.90
Cc1nnc(Sc2c(-c3ccc(Br)cc3)nc3ccccc3c2-c2ccccc2)s1 | 2.69

Reference: ChEMBL document CHEMBL1828510, “Synthesis of 3-heteroarylthioquinoline derivatives and their in vitro antituberculosis and cytotoxicity studies” (Eur J Med Chem, 2011)
